Results from ChEMBL document CHEMBL1151835, “Micropeptins from the freshwater cyanobacterium Microcystis aeruginosa (NIES-100)” (J Nat Prod, 2009).
In brackets after ≈: the same amount, converted by molar mass. Activity calls are given as the source filed them. The calls are words filed in the database; no cut-off is given here.

Assays:
[1] = Inhibition of chymotrypsin
In short: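 Alpha-chymotrypsin type II was made up at 15 U/mL in 50 mM Tris-HCl (pH 7.6). The enzyme and test solution were preincubated at 37 °C for 5 min. Substrate solution was N-succinyl-L-phenylalanyl-p-nitroanilide, 1 mg/mL in buffer. After adding it, absorbance at 405 nm was read at once and again after 30 min at 37 °C.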

[2] = Inhibition of trypsin at 20 ug/ml
[3] = molecular target: Prothrombin (Homo sapiens) (UniProt P00734); test: Inhibition of thrombin at 20 ug/ml
[4] = Inhibition of trypsin

| SMILES | IC50 [1] [µg/mL] | Activity [2] | Activity [3] | IC50 [4] [µg/mL] |
| --- | --- | --- | --- | --- |
| CCCCCC(=O)N[C@@H](CCC(=O)O)C(=O)N[C@@H]1C(=O)N[C@@H](Cc2ccc(O)cc2)C(=O)N[C@H]2CC[C@@H](O)N(C2=O)[C@@H](CC(C)C)C(=O)N(C)[C@@H](Cc2ccc(O)cc2)C(=O)N[C@@H](C(C)C)C(=O)O[C@@H]1C [MICROPEPTIN E] | 1 (≈ 1.01 µM) | inactive | inactive |  |
| CCCCCC(=O)N[C@@H](CCC(=O)O)C(=O)N[C@@H]1C(=O)N[C@@H](Cc2ccc(O)cc2)C(=O)N[C@H]2CC[C@@H](O)N(C2=O)[C@@H](Cc2ccccc2)C(=O)N(C)[C@@H](Cc2c[nH]c3ccccc23)C(=O)N[C@@H](C(C)C)C(=O)O[C@@H]1C [MICROPEPTIN T 1] |  |  |  | 3 (≈ 2.85 µM) |
| CCCCCC(=O)N[C@@H](CCC(=O)O)C(=O)N[C@@H]1C(=O)N[C@@H](Cc2ccc(O)cc2)C(=O)N[C@H]2CC[C@@H](O)N(C2=O)[C@@H](Cc2ccccc2)C(=O)N(C)[C@@H](Cc2ccc(O)cc2)C(=O)N[C@@H](C(C)C)C(=O)O[C@@H]1C [MICROPEPTIN C] | 1.1 (≈ 1.07 µM) | inactive | inactive |  |
| CCCCCCCC(=O)N[C@@H](CCC(=O)O)C(=O)N[C@@H]1C(=O)N[C@@H](Cc2ccc(O)cc2)C(=O)N[C@H]2CC[C@@H](O)N(C2=O)[C@@H](CC(C)C)C(=O)N(C)[C@@H](Cc2ccc(O)cc2)C(=O)N[C@@H](C(C)C)C(=O)O[C@@H]1C [MICROPEPTIN F] | 1.5 (≈ 1.47 µM) | inactive | inactive |  |
| CCCCCC(=O)N[C@@H](CCC(=O)O)C(=O)N[C@@H]1C(=O)N[C@@H](CCCNC(=N)N)C(=O)N[C@H]2CC[C@@H](O)N(C2=O)[C@@H](CC(C)C)C(=O)N(C)[C@@H](Cc2ccc(O)cc2)C(=O)N[C@@H](C(C)C)C(=O)O[C@@H]1C [MICROPEPTIN B] |  |  |  | 0.25 (≈ 0.253 µM) |
| CCCCCCCC(=O)N[C@@H](CCC(=O)O)C(=O)N[C@@H]1C(=O)N[C@@H](Cc2ccc(O)cc2)C(=O)N[C@H]2CC[C@@H](O)N(C2=O)[C@@H](Cc2ccccc2)C(=O)N(C)[C@@H](Cc2ccc(O)cc2)C(=O)N[C@@H](C(C)C)C(=O)O[C@@H]1C [MICROPEPTIN D] | 1.2 (≈ 1.14 µM) | inactive | inactive |  |
